The source made the active and inactive calls. Unless noted, no stated cut-off is given here; in the data, active means inhibition above about 30%; inactive means the rest.
Experiments:
[1] = reduced viability of SK-BR-3 breast cancer cells – cell-based, 24 h, human, pilot screen (AID 572;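 active means viability at or below 10% of carrier control in both of two separate runs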;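 further: compound exposure lasted between 18 and 24 h rather than exactly 24 h; 100% = carrier-treated control wells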); settings: SK-BR-3 viability, CellTiter-Glo luminescence, at 10 µM, stronger effect = lower value
[2] = HUVEC growth inhibition – cell-based, human, primary screen (AID 575;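 active means viability at or below 30% in both replicate assays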;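 further: 100% = median of untreated cell wells with 0.1% DMSO on each plate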); settings: HUVEC proliferation, CellTiter-Glo luminescence, 72 h; at 10 µM; stronger effect = lower value
Method in brief: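 Test system – primary HUVEC, no more than 12 passages · Dosing – one dose, 10 µM final, 0.1% DMSO · Times – 72 h treatment at 37 °C · Measured by – ATP-based CellTiter-Glo luminescent read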

[3] = H69AR cell proliferation blockers – human, duplicate replicates, primary screen (AID 580;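 active means viability at or under a set limit in both replicates, limit being median viability minus 3 SD, cut at about 48% in these data, passing the limit was not always enough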;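 further: 100% = mean luminescence of untreated wells and 0% = no signal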); settings: H69AR lung tumor cells viability, ATP luminescence, 72 h; at 10 µM; stronger effect = lower value
[4] = MRP1 drug-resistance reversers in H69AR cells – cell-based, doxorubicin co-treatment, pilot screen (AID 601;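 active means viability loss from added drug above about 55%, and viability with drug at most 40%, in both replicates, limit read from the data, passing the limit was not always enough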); settings: CellTiter-Glo, 72 h, at 10 µM; for differential viability (reversal): stronger effect = higher value
[5] = yeast transport mutant growth inhibition pilot in 384-well plates, post-Golgi transport modulator project (AID 636; in the data active means inhibition above about 31%); settings: absorbance 615 nm, about 18 h, stronger effect = higher value
[6] = growth suppression of yeast trafficking mutant, preliminary HTS, modulators of trafficking downstream of Golgi apparatus project, 1536-format plate, OD 615 nm (AID 637); settings: yeast transport mutant growth, absorbance 615 nm, 18 h; stronger effect = higher value
[7] = H69AR cells + 2 uM doxorubicin, measured here: viability with 2 uM doxorubicin, stronger effect = lower value
[8] = H69AR cells, compound alone cytotoxicity

SMILES	viability [1]	viability [2]	viability [3]	differential viability (reversal) ([4]; H69AR cells + 2 uM doxorubicin)	viability [4, 7] [%]	viability [4, 8] [%]	inhibition [5]	inhibition [6]
CC(C)N(Cc1nc(-c2ccc(Cl)cc2)no1)C(=O)CN(C)S(=O)(=O)c1ccc(Cl)cc1	95% (inactive)	66.3% (inactive)	78.7% (inactive)	-7.31% (inactive)	86.1	78.7	-0.68% (inactive)	1.29% (inactive)
O=C(CSc1nnc(-c2ccc(Br)cc2)n1C1CCCCC1)N1CCCC1	64% (inactive)	113% (inactive)	80.2% (inactive)	-6.92% (inactive)	87.1	80.2	-6.58% (inactive)	-2% (inactive)
CC(C(=O)NC(=O)NC1CCCCC1)N1CCN(c2ccccn2)CC1 (centres undefined)	96% (inactive)	95.6% (inactive)	104% (inactive)	14.7% (inactive)	88.9	104	-2.4% (inactive)	-3.27% (inactive)
COc1ccccc1NC(=O)NCc1ccc2c(c1)OCO2	87% (inactive)	101% (inactive)	93% (inactive)	-1.33% (inactive)	94.4	93	-4.13% (inactive)	-3.82% (inactive)
Cc1ccc2cc(CN(Cc3ccc(F)cc3)Cc3nnnn3C3CCCC3)c(=O)[nH]c2c1	100% (inactive)	71.2% (inactive)	78.7% (inactive)	4.34% (inactive)	74.4	78.7	-4.19% (inactive)	3.09% (inactive)
O=C(O)c1cc(-c2ccccc2)nc2ccccc12	91% (inactive)	92.7% (inactive)	76.7% (inactive)	2.04% (inactive)	74.6	76.7	2.99% (inactive)	4.83% (inactive)
COCCNC(=O)C(c1ccc(C)o1)N(Cc1cccs1)C(=O)c1snc(C(N)=O)c1N (centres undefined)	87% (inactive)	86.8% (inactive)	86.4% (inactive)	0.375% (inactive)	86	86.4	4% (inactive)	12.7% (inactive)
CCOC(=O)N1CCC(NC(=O)Cn2cc3c(n2)CCC(C)C3)CC1 (centres undefined)	128% (inactive)	93% (inactive)	98.7% (inactive)	3% (inactive)	95.7	98.7	-1.64% (inactive)	18.7% (inactive)
Cc1cccc(N(CC(=O)Nc2ccc(CC#N)cc2)S(C)(=O)=O)c1	108% (inactive)	105% (inactive)	97% (inactive)	10.8% (inactive)	86.2	97	-10.8% (inactive)	2.74% (inactive)
COc1ccc(CCNC(=O)CCN2C(=O)C3CC=CCC3C2=O)cc1OC (centres undefined)	103% (inactive)	91.9% (inactive)	105% (inactive)	12% (inactive)	92.8	105	-2.08% (inactive)	-1.97% (inactive)
CCN(CC)C(c1ccc(C)cc1)c1nnnn1C1CCCCC1 (centres undefined)	64% (inactive)	102% (inactive)	75.5% (inactive)	7% (inactive)	68.5	75.5	-6.13% (inactive)	-4.73% (inactive)
O=C(Nc1ccccc1)N(CCCN1CCOCC1)Cc1cc2cc3c(cc2[nH]c1=O)OCCO3	96% (inactive)	82.3% (inactive)	67.6% (inactive)	2.71% (inactive)	64.9	67.6	2.13% (inactive)	3.45% (inactive)
CC(C)(C)C(=O)NC1CCN(C(=O)N2CCCC2)CC1	93% (inactive)	102% (inactive)	94.5% (inactive)	11.3% (inactive)	83.2	94.5	-8.24% (inactive)	2.91% (inactive)
CCN(CC)CCCNC1CCS(=O)(=O)C1 (centres undefined)	126% (inactive)	83% (inactive)	87.9% (inactive)	4.3% (inactive)	83.6	87.9	-3.42% (inactive)	-4.52% (inactive)
N#CCc1nc2c3c4c(sc3ncn2n1)CCCC4	112% (inactive)	23.6% (active)	86.4% (inactive)	8.27% (inactive)	78.1	86.4	-5.54% (inactive)	0.36% (inactive)
CCn1cc(C(=O)O)c(=O)c2cc(F)c(N3CCNCC3)cc21	105% (inactive)	91.1% (inactive)	92.1% (inactive)	3.17% (inactive)	88.9	92.1	-3.77% (inactive)	7.83% (inactive)
COCCCNCC(=O)Nc1ccc(OC(F)(F)F)cc1	102% (inactive)	113% (inactive)	98.5% (inactive)	13% (inactive)	85.5	98.5	-9.2% (inactive)	-5.82% (inactive)
COc1ccccc1C(=O)NCC(=O)Nc1ccccc1	104% (inactive)	98.2% (inactive)	98.5% (inactive)	-1.45% (inactive)	100	98.5	-8.08% (inactive)	2.91% (inactive)
